In publication PMC6044579 (ACS Omega, 2017):
Read-outs that look alike come from different tables or passages of the source.

Assays:
[1] = Fluorescence spectra and quantum yield; type: physicochemical; conditions: for λem – λabs, Stokes shift / λem, emission wavelength / λex, best excitation wavelength / ε × Φ, fluorescent brightness: ethanol as the solvent; for Φ, quantum yield: ethanol, rhodamine as the reference
Method in brief: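 Emission spectra recorded with xenon lamp excitation in 1.0 cm quartz cells at room temperature, excitation and emission slits 5.0 nm. Ethanolic compound solution (25 μg mL–1 before dilution) diluted in a 10 mL flask with buffer solutions, pH set with dilute HCl or NaOH, then equilibrated 2 min. Quantum yield in anhydrous ethanol from integrated emission relative to rhodamine 6G standard (5.0 μg mL–1 in anhydrous ethanol).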

[2] = UV-vis absorption spectra; type: physicochemical; conditions: ethanol as the solvent
Method in brief: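 Absorption spectra taken in 1.0 cm quartz cells in anhydrous ethanol at room temperature. Ethanolic compound solution (25 μg mL–1 before dilution) made up in a 10 mL volumetric flask and equilibrated 2 min before measurement.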

A549 = experiment: MTT assay, A549 cancerous alveolar epithelial cells; type: cell-based, human; conditions: read-out: anticancer activity (IC50) A549
Method in brief: (§1)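 ATCC-sourced human cells kept at 37 °C, 5% CO2, humidified air. Cells treated with test compound at various concentrations for 96 h; DMSO as control, cisplatin as positive control. MTT (0.4 mg mL–1) added for a further 4 h, medium aspirated, formazan dissolved in DMSO, absorbance read at 490 nm. IC50 taken as the concentration giving 50% growth inhibition.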

HepG2 = experiment: MTT assay, HepG2 liver carcinoma cells; type: cell-based, human
Method in brief: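 HepG2 cells from ATCC, kept at 37 °C, 5% CO2, humidified air. Cells were exposed to the test compound at various concentrations, with DMSO as control, for 96 h. MTT (0.4 mg mL–1) was then added for 4 h. Medium was aspirated, formazan dissolved in DMSO, and absorbance read at 490 nm. IC50 was taken as the concentration giving 50% growth inhibition.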

SGC7901 = experiment: MTT assay, SGC7901 gastric carcinoma cells; type: cell-based, human; conditions: read-out: anticancer activity (IC50) SGC7901
Method in brief: as §1

HT29 = experiment: MTT assay, HT29 colorectal cancer cells; type: cell-based, human; conditions: read-out: anticancer activity (IC50) HT29
Method in brief: as §1

MRC-5 = experiment: MTT assay, MRC-5 diploid fibroblasts; type: cell-based, human; conditions: read-out: anticancer activity (IC50) MRC-5
Method in brief: as §1

Cyclic voltammetry = type: physicochemical; conditions: anhydrous ethanol, 1.0 × 10^–4 M, Fc/Fc^+ internal standard
Method in brief: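 Three-electrode cell: Pt foil working electrode, Pt wire counter electrode, Ag/AgCl reference. Fc/Fc+ couple served as internal standard.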

[3] = test system: HepG2 liver carcinoma cells; experiment: Clonogenic assay for long-term anticancer activity; type: cell-based, human; conditions: HepG2, 18 h exposure, colonies counted after 10 days
Method in brief: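 HepG2 cells seeded at 2 × 10^5 per well and attached overnight, then exposed 18 h to test compound at 0.01, 0.1, 1 or 10 μM, with vehicle alone as control. Replated at 700 cells/well in triplicate and grown 10 days at 37 °C, 5% CO2. Washed in ice-cold PBS, fixed in cold methanol 20 min, stained with 0.5% methylene blue 30 min; colonies of >50 cells counted. IC50 estimated from mean treated/untreated colony ratio.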

[4] = Homo sapiens, HepG2, 96 h, read-out: anticancer activity (IC50) HepG2, MTT assay, liver carcinoma cells, 96 h incubation
[5] = read-out: anticancer activity (IC50) HepG2, MTT assay, liver carcinoma cells, 96 h incubation

SMILES	λem – λabs, Stokes shift [1] [nm]	λem, emission wavelength [1] [nm]	λex, best excitation wavelength [1] [nm]	Φ, quantum yield [1]	λabs, maximal absorption wavelength [2] [nm]	IC50 (A549; Homo sapiens, A549, 96 h) [µM]	IC50 (HepG2; [4]) [µM]	IC50 (SGC7901; Homo sapiens, SGC-7901, 96 h) [µM]	ε × Φ, fluorescent brightness [1] [mL mg^–1 cm^–1]	ε, absorption coefficient [2] [mL mg^–1 cm^–1]	IC50 (HT29; Homo sapiens, HT-29, 96 h) [µM]	first onset of reduction (Cyclic voltammetry) [V]	reversible reduction wave (Cyclic voltammetry) [V]	IC50, colony-forming ratio [3] [µM]	IC50 (MRC-5; Homo sapiens, MRC5, 96 h) [µM]	IC50 (HepG2; [5]) [µM]	IC50 (A549; MTT assay, cancerous alveolar epithelial cells, 96 h incubation) [µM]	IC50 (HT29; MTT assay, colorectal cancer cells, 96 h incubation) [µM]	IC50 (MRC-5; MTT assay, diploid fibroblasts (normal cells), 96 h incubation) [µM]	IC50 (SGC7901; MTT assay, gastric carcinoma cells, 96 h incubation) [µM]
COc1ccc(C(=O)C2=C3NCCCN3C3Oc4ccc(Cl)cc4C(=O)C3=C2)cc1 (centres unmarked) [3ad, 9-Chloro-5-(4-methoxybenzoyl)-2,3,4,12a-tetrahydro-1H,7H-chromeno[3′,2′:5,6]pyrido-[1,2-a]pyrimidin-7-one]	80.0	520.0	449.0	0.464	440.0	34.3	30.9	18.7	23.23	50.07	26.9				34.9					
COc1ccc(C(=O)C2=C3NCCCCN3C3Oc4ccc(Cl)cc4C(=O)C3=C2)cc1 (centres unmarked) [3fd, 10-Chloro-6-(4-methoxybenzoyl)-1,2,3,4,5,13a-hexahydro-8H-chromeno[3′,2′:5,6]pyrido-[1,2-a][1,3]diazepin-8-one]	83.0	526.0	470.0	0.663	443.0	33.5	11.2	14.8	53.75	81.07	26.8	−1.04	−1.19	5.99	33.1					
N.N.[Cl][Pt][Cl] [DDP, Cisplatin, reference compound]																3	8.4	14.3	8.2	2.3

Second part, led by results:

λem – λabs, Stokes shift [1] [nm]	λem, emission wavelength [1] [nm]	λex, best excitation wavelength [1] [nm]	Φ, quantum yield [1]	λabs, maximal absorption wavelength [2] [nm]	IC50 (A549; Homo sapiens, A549, 96 h) [µM]	IC50 (HepG2; [4]) [µM]	IC50 (SGC7901; Homo sapiens, SGC-7901, 96 h) [µM]	ε × Φ, fluorescent brightness [1] [mL mg^–1 cm^–1]	ε, absorption coefficient [2] [mL mg^–1 cm^–1]	IC50 (HT29; Homo sapiens, HT-29, 96 h) [µM]	first onset of reduction (Cyclic voltammetry) [V]	reversible reduction wave (Cyclic voltammetry) [V]	IC50, colony-forming ratio [3] [µM]	SMILES	IC50 (MRC-5; Homo sapiens, MRC5, 96 h) [µM]	IC50 (HepG2; [5]) [µM]	IC50 (A549; MTT assay, cancerous alveolar epithelial cells, 96 h incubation) [µM]	IC50 (HT29; MTT assay, colorectal cancer cells, 96 h incubation) [µM]	IC50 (MRC-5; MTT assay, diploid fibroblasts (normal cells), 96 h incubation) [µM]	IC50 (SGC7901; MTT assay, gastric carcinoma cells, 96 h incubation) [µM]
79.0	519.5	464.0	0.476	440.5	> 100	> 100	> 100							COc1ccc(C(=O)C2=C3NCCCN3C3Oc4ccc(F)cc4C(=O)C3=C2)cc1 (centres unmarked) [3ac, 9-Fluoro-5-(4-methoxybenzoyl)-2,3,4,12a-tetrahydro-1H,7H-chromeno[3′,2′:5,6]pyrido-[1,2-a]pyrimidin-7-one]						
79.0	520.5	466.0	0.428	441.5	27.5	15.4	17.8	10.08	23.56	18.8				COc1ccc(C(=O)C2=C3NCCCN3C3Oc4ccc(Br)cc4C(=O)C3=C2)cc1 (centres unmarked) [3ae, 9-Bromo-5-(4-methoxybenzoyl)-2,3,4,12a-tetrahydro-1H,7H-chromeno[3′,2′:5,6]pyrido-[1,2-a]pyrimidin-7-one]	31.3					
83.5	525.5	461.0	0.671	442.0	39.6	18.9	26.7	74.72	111.53	29.8				COc1ccc(C(=O)C2=C3NCCCCN3C3Oc4ccc(F)cc4C(=O)C3=C2)cc1 (centres unmarked) [3fc, 10-Fluoro-6-(4-methoxybenzoyl)-1,2,3,4,5,13a-hexahydro-8H-chromeno[3′,2′:5,6]pyrido-[1,2-a][1,3]diazepin-8-one]	48					
82.5	526.0	470.0	0.329	443.5	27.5	< 10	13.5	37.33	113.48	13.3				COc1ccc(C(=O)C2=C3NCCCCN3C3Oc4ccc(Br)cc4C(=O)C3=C2)cc1 (centres unmarked) [3fe, 10-Bromo-6-(4-methoxybenzoyl)-1,2,3,4,5,13a-hexahydro-8H-chromeno[3′,2′:5,6]pyrido-[1,2-a][1,3]diazepin-8-one]	34.8	9.5				
